Measured values from ChEMBL document CHEMBL3576808, “Phylum-specific regulation of resistomycin production in a Streptomyces sp. via microbial coculture” (J Nat Prod, 2015).
Calls of active or inactive are those of the source.

Columns and labels:
[1] = test system: Brucella neotomae; assay: Antimicrobial activity against Brucella neotomae ATCC 23459 assessed as inhibition of microbial growth at 50 ug/ml; format: functional
Procedure, shortened: (§1)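 Single-dose growth-inhibition test at 50 μg/mL. Stock culture (50 μL) went into 10 mL tryptic soy broth and was shaken overnight at 37 °C; X. axonopodis was grown at 30 °C instead. OD was read at 625 nm and cells were adjusted to about 5 × 10^5 CFU per 100 μL well. Compound was added to a 100 μL final volume and plates were incubated overnight.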

[2] = Retention time of the compound by HPLC method; format: physicochemical
[3] = test system: Enterococcus faecalis; assay: Antimicrobial activity against Enterococcus faecalis ATCC 29212 assessed as inhibition of microbial growth at 50 ug/ml; format: functional, organism-based
[4] = test system: Firmicutes; assay: Antimicrobial activity against Firmicutes K940; format: functional; conditions: Bacillota
Procedure, shortened: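 Growth-inhibition assay against the inducing Actinobacteria (E906) and Firmicutes (K940) coculture isolates. Dose-response testing gave the MIC values. Bacteria were grown overnight in tryptic soy broth with shaking and read by OD at 625 nm. Wells were adjusted to about 5 × 10^5 CFU per 100 μL, compound was added to a 100 μL final volume, and plates were incubated overnight.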

[5] = test system: Xanthomonas axonopodis; assay: Antimicrobial activity against Xanthomonas axonopodis ATCC 8718 assessed as inhibition of microbial growth at 50 ug/ml; format: functional, organism-based; procedure, shortened: as §1
[6] = test system: Mycobacterium tuberculosis; assay: Antimicrobial activity against Mycobacterium tuberculosis H37Rv assessed as inhibition of microbial growth at 50 ug/ml; format: functional, organism-based
[7] = test system: Burkholderia vietnamiensis; assay: Antimicrobial activity against Burkholderia vietnamiensis ATCC BAA-248 assessed as inhibition of microbial growth at 50 ug/ml; format: functional; procedure, shortened: as §1
[8] = test system: Escherichia coli; assay: Antimicrobial activity against Escherichia coli ATCC 25922 assessed as inhibition of microbial growth at 50 ug/ml; format: functional, organism-based; procedure, shortened: as §1
[9] = test system: Yersinia pestis; assay: Antimicrobial activity against Yersinia pestis A1122 assessed as inhibition of microbial growth at 50 ug/ml; format: functional, organism-based
[10] = test system: Pseudomonas aeruginosa; assay: Antimicrobial activity against Pseudomonas aeruginosa ATCC 27853 assessed as inhibition of microbial growth at 50 ug/ml; format: functional, organism-based; procedure, shortened: as §1

Cc1cc(O)c2c3c4c(cc(O)c13)C(C)(C)C(=O)c1c(O)cc(O)c(c1-4)C2=O [HELIOMYCIN]
0.25 µg/mL: MIC [4]
17.9 min: Retention_time [2]
inactive: inhibition [1] | inhibition [3] | inhibition [5] | inhibition [6] | inhibition [7] | inhibition [8] | inhibition [9] | inhibition [10]
